Compound activity: PubChem, several laboratories
In the library only some 4.6% were active in any assay of this set; here they are far more common.
PolyA inh: yeast polyadenylation inhibition | S. cerevisiae SKY197-pL101 polyadenylation reporter, beta-gal luminescence; efflux-impaired pdr1/pdr3 knockout yeast; score 100 = 6 SD above DMSO | activity score, % at 12 µM | 300,000 compounds, 0.02% hits;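 active = lowest replicate activity score at least 50, where 100 means six control SD above control mean; inconclusive = lowest score under 50 but half or more replicates reach 50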;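 also: yeast exposed to compound for 9 h at 30 °C; higher score means more reporter readthrough which indicates perturbed polyadenylation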
Arrestin-AP2 inh: blocks beta-arrestin peptide binding to AP2 adaptin | 340,000 compounds, 0.31% hits | inhibition, % at 10 µM | FITC-arrestin peptide / GST-AP2 beads, flow cytometry; AP2 beta2 appendage carries R879A mutation | AID 504490;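 active = inhibition above a set limit, near 3 SD of compounds lacking own fluorescence, cut at about 54% in these data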
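System: GST-tagged AP2 beta2-adaptin appendage (R879A) on 4 µm glutathione beads / Reagent: FITC-arrestin peptide, 50 nM / Detection: HyperCyt-sampled flow cytometry, FL1 channel, ex 488/em 535 nm / Timing: 12 min plus 1 h, RT / Buffer or medium: PBS plus Tween 20 (0.05%) and BSA (0.1%)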
DSG3 Ab inh: inhibitors of pemphigus antibody binding to human desmoglein-3; binding (percent of control), % at 10 µM; DSG3-coupled beads, scFv-anti-DSG3-GFP binding, flow cytometry; active compounds read low; 310,000 compounds, 0.48% hits; P32926;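 active = binding more than 3 SD below its plate's average and above zero; inconclusive = below that plate limit but binding exactly zero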;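 also: hits lower antibody fragment binding to DSG3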
NALP1 inh: NALP1 inhibition. S. cerevisiae NALP1/ASC/caspase-1 growth, X-gal OD620, 72 h. inhibition, % at 10 µM. 280,000 compounds, 0.61% hits. AID 2071; in the data active = inhibition mostly above about 24%, no sharp cut-off; inactive = mostly below about 32%
NLRP3 yeast inh: inhibitors of NALP3 inflammasome in yeast; Yeast reconstituted NLRP3/ASC/caspase-1, beta-gal luminescence, 24 h; AID 2825; 330,000 compounds, 0.39% hits; inhibition, % at 10 µM;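 active = inhibition of 50% or more; inactive = inhibition below 50%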
ALR H2O2 inh: blocks human ALR sulfhydryl oxidase activity. P55789. purified ALR, DTT oxidation, H2O2 HRP-luminol luminescence. inhibition, % (test concentration not listed). 290,000 compounds, 3.8% hits;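 active = mean replicate inhibition above about 79%, with every replicate also reaching it, limit read from the data; inconclusive = only one of the two criteria met; inactive = mean below limit and not every replicate reaching it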
Target sequence (P55789 whole entry, looked up): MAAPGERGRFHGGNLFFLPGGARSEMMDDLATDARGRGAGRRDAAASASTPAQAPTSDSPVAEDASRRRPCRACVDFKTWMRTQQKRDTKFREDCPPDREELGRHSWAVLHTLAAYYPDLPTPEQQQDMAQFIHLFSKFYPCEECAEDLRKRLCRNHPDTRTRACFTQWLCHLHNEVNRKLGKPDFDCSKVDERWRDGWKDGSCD
A number is an active result; . = inactive; ? = inconclusive; / = no result shown.

SMILES	PolyA inh	Arrestin-AP2 inh	DSG3 Ab inh	NALP1 inh	NLRP3 yeast inh	ALR H2O2 inh
COc1ccc(C(=O)CSc2nc(SC)ns2)cc1OC	.	.	/	.	.	/
C/C(=C\C(=O)OCC(=O)NCc1ccccc1)C(=O)OCC(=O)NCc1ccccc1	.	.	76.2	.	.	.
CNC(=O)Nc1ccc2snnc2c1	.	.	.	34	.	.
Cn1c(=O)[nH]c(=O)c2c1nc(Br)n2CC(O)COCc1ccccc1 (stereo not given)	.	.	.	.	.	91
COc1ccc(-c2csc3[nH]c(=S)n(-c4ccccc4)c(=O)c23)cc1OC	.	.	.	.	.	83.2
CC1CC2=C(NC(=S)NC2c2ccccc2F)/C(=C/c2ccccc2F)C1 (stereo not given)	.	.	17	.	.	.
CC(=O)NC(CCc1ccc(Cl)c(Cl)c1)c1cccc(O)c(=O)c1 (stereo not given)	/	/	.	/	/	/
Cc1c(C(=O)N/N=C/c2ccccc2)[nH]c2ccc(Cl)cc12	.	.	.	.	.	.
COc1ccc(Cn2nnnc2C(c2cccs2)N2CCN(c3ccccc3)CC2)cc1 (stereo not given)	.	.	.	.	.	.
CN(C)CCn1c2c(c(SCC(=O)Nc3nccs3)nc1=O)CCCC2	.	.	.	/	.	96
O=C(O)/C=C/C(=O)Nc1ccccc1C(=O)OCC(=O)c1ccc2c(c1)OCCO2	/	.	/	.	.	88
O=S(=O)(/N=C(\Sc1ccccc1)c1ccccc1)c1ccc(Cl)cc1	.	.	.	.	.	.
COc1ccc(Cl)cc1NC(=O)C1CC(c2ccccc2Cl)=NO1 (stereo not given)	/	/	.	/	/	/
COCCn1c(N)c(N(Cc2ccccc2)C(=O)C(C)Oc2ccc(Br)cc2)c(=O)[nH]c1=O (stereo not given)	/	/	.	/	/	/
CCN(CCCNC(=O)c1[nH]c(C)c(C(C)=O)c1C)c1ccccc1	.	.	.	.	.	89
Cc1ccc(NC2CCCN(C(=O)Cc3nonc3C)C2)cc1C (stereo not given)	.	.	.	.	.	99.2
Cc1ccc(S(=O)(=O)N(C)c2ccc(OCC(=O)Nc3ccc(C(=O)N(C)C)cc3)cc2)cc1C	/	.	.	/	.	.
COc1ccc(/C=N/NC(=O)CNC(=O)c2ccc3c(c2)OCCO3)cc1OC	.	/	.	.	.	.
CCOC(=O)c1ccccc1NC(=O)/C=C/C(=O)O	.	.	.	.	.	98
CCCc1nc2nc(C)c(NS(=O)(=O)c3ccc(CC(C)C)cc3)c(=O)n2[nH]1	.	.	.	.	.	.
CN(/N=C/c1ccc2c(c1)OCO2)c1ccccc1	.	.	.	.	.	85.1
COC(=O)C1=C(NC(=O)c2cccc(OC)c2)CCS1	.	.	.	.	.	97.2
COc1ccc(NC(=O)c2cc3ccccc3cc2OC)cc1	.	.	.	.	.	.
CC1CN(c2sc(S(C)(=O)=O)nc2S(=O)(=O)c2ccc(Cl)cc2)CC(C)O1 (stereo not given)	.	.	75	.	.	.
CN1CCN(c2ccc(CNS(=O)(=O)c3ccc(F)cc3Cl)cc2)CC1	.	.	.	.	.	.
SMILES	PolyA inh	Arrestin-AP2 inh	DSG3 Ab inh	NALP1 inh	NLRP3 yeast inh	ALR H2O2 inh
CC1=CC(=O)C=C(C)C1=NOS(=O)(=O)c1ccccc1	.	.	/	104	/	/
CC(=O)Nc1cccc(-c2nc3ccc(NC(C)=O)cc3s2)c1	.	.	.	.	.	.
O=C(CCc1nc2cccnc2n1Cc1ccccc1)N1CCOCC1	.	.	/	36	.	.
O=C(O)CSCC(=O)Nc1ccc(-c2nc3ccccc3s2)cc1	.	.	.	.	.	99
CC(C)C[C@H](NC(=O)OC(C)(C)C)C(=O)N[C@@H](CO)[C@H](O)[C@@H]1C[C@@H]1C(=O)N(C)C	.	.	.	.	.	.
CCC(c1nnnn1C1CCCC1)N1CCN(c2cccc(OC)c2)CC1 (stereo not given)	.	.	.	.	.	98
Cc1csc(SCC(=O)Nc2ccc3c(c2)OCCO3)n1	.	.	.	.	.	.
CCC(C)Nc1ccc(NC(C)CC)cc1 (stereo not given)	/	.	.	/	.	99
CCCn1c(NCc2cccc(OC)c2O)nc2ccccc21	.	.	/	.	.	94.2
Cc1ccc(C)n1-c1sc2c(c1C#N)CCC(C)C2 (stereo not given)	.	.	.	35	.	.
Nc1nc(OCC2CCCCC2)c2[nH]cnc2n1	.	.	/	.	.	97
O=C(OCC(=O)N1CCN(c2ccccc2)CC1)c1ccccn1	.	.	.	.	/	.
C=CCN1C(=O)/C(=C2/Sc3ccccc3N2CC)SC1=S	.	.	.	.	.	.
CCOC(=O)CCCCCC(=O)Nc1ccc2c(c1)C(=O)N([C@@H](C)CO)C[C@@H](C)[C@H](CN(C)S(=O)(=O)c1cccs1)OCCCC[C@H](C)O2	/	/	.	/	/	/
CCN(CC)S(=O)(=O)c1ccc(NC(=O)COC(=O)c2ccc(NC(=O)CC#N)cc2)cc1	.	.	.	.	.	99
Cc1c2cnn(CC(=O)N3CCOCC3)c(=O)c2c(C)n1Cc1ccccc1F	.	.	.	.	.	.
CCOc1ccc(C(=O)Nc2ccccc2C#N)cc1[N+](=O)[O-]	.	.	.	.	.	.
Cc1cc(C(=O)N2CCCC(N3CCN(c4cccc(Cl)c4)CC3)C2)no1 (stereo not given)	.	.	.	.	.	80
CCOC(=O)C1CCN(C(=O)Cc2c(F)cccc2Cl)CC1	.	.	.	.	.	.
O=C(O)CCCn1cc(NC(=O)c2cccc(F)c2)cn1	.	.	.	27.2	.	.
Brc1ccc(-c2nc3c4ccccc4ccn3c2Cc2ccccc2)cc1	/	/	.	/	/	/
Cc1cccc(NC(=O)COC(=O)CCc2c[nH]c3ccccc23)c1	/	.	.	/	.	.
O=C(N/N=C/c1ccc(F)cc1)c1cc(-c2ccco2)nc2ccccc12	.	.	28	.	.	.
COc1ccccc1-c1nnc(SCC(=O)Nc2ccc(N3CCOCC3)cc2)n1N	/	.	.	/	.	.
Cc1ccc(C)c(NC(=O)CSc2c(C)n[nH]c2C)c1	.	.	.	.	.	96
SMILES	PolyA inh	Arrestin-AP2 inh	DSG3 Ab inh	NALP1 inh	NLRP3 yeast inh	ALR H2O2 inh
COc1ccccc1N1CCN(C2CCCN(C(=O)CCc3cnccn3)C2)CC1 (stereo not given)	.	.	.	.	.	.
CS(=O)(=O)c1ccc(C(=O)OCC(=O)NC(=O)Cc2ccccc2)cc1	.	.	.	/	.	.
COc1ccc(NC2CCCN(C(=O)CCCn3cncn3)C2)cc1OC (stereo not given)	.	.	/	.	.	93.9
Cc1ccc2nc(SCC(=O)Nc3ccc4c(c3)OCCO4)nc(=O)n2c1	?	.	.	/	.	98
O=C1CCCC(O)=C1C=Nc1ccc(O)cc1	.	.	.	.	.	99.2
COc1cc(/C=N/Nc2ccc(Cl)c(C(=O)O)c2)ccc1OC(=O)c1cccs1	/	.	.	.	.	97
O=C(CSC1=NC(=O)C(c2ccccc2)C(=O)N1)Nc1cccc(Cl)c1 (stereo not given)	.	.	.	.	.	98.4
